Converted amounts (≈) assume the structure as drawn.
Key:
[1] = tested on: Mycobacterium tuberculosis; test: Antitubercular activity against Mycobacterium tuberculosis H37Rv assessed as inhibition of bacterial growth; type: functional
[2] = tested on: Mycobacterium tuberculosis; test: Antitubercular activity against Mycobacterium tuberculosis H37Rv assessed as inhibition of bacterial growth measured after 7 days by resazurin assay; type: functional; details: 168 h, time 7 day
[3] = tested on: Mycobacterium tuberculosis; test: Antitubercular activity against Mycobacterium tuberculosis H37Rv assessed as inhibition of bacterial growth incubated for 6 days by MABA assay; type: functional; details: 144 h, time 6 day
[4] = tested on: Mycobacterium tuberculosis; test: microbe, parasite or virus in culture; details: mc2-7000, 144 h
[5] = Metabolic stability of the compound in mouse liver microsomes assessed as parent compound remaining […]; type: ADME, Microsome; details: read-out: Stabilty
[6] = Metabolic stability of the compound in human liver microsomes; type: ADME, Microsome
[7] = Metabolic stability of the compound in mouse liver microsomes; type: ADME, Microsome
Outline: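 Compound was incubated with mouse liver microsomes plus NADPH for 30 min. Remaining substrate concentration was normalized to the time-zero concentration and given as % remaining. The stability call was made from incubations run without the NADPH cofactor.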

[8] = Selectivity index, ratio of IC50 for African green monkey Vero cells to MIC for Mycobacterium tuberculosis H37Rv; type: toxicity; details: read-out: Selectivity Index
Outline: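 SI was calculated as Vero cell cytotoxicity IC50 divided by H37Rv MIC, both in μg/mL.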

Vero = test: Cytotoxicity against African green monkey Vero cells assessed as reduction in cell viability; type: cell-based; details: Chlorocebus sabaeus
[9] = MRT (0 to infinity) in BALB/c mouse at 100 mg/kg, po administered as single dose; type: ADME, organism-based; details: in vivo
[10] = Toxicity in BALB/c mouse infected with Mycobacterium tuberculosis H37Rv assessed as body weight at 100 mg/kg, po administered for 21 days (reference value: 21.32 +/- 1.03 gms); type: organism-based; details: in vivo, 504 h, time 21 day
[11] = Cmax in BALB/c mouse at 100 mg/kg, po administered as single dose; type: ADME, organism-based; design: route oral, dose 100 mg/kg; details: in vivo
[12] = Cmax in BALB/c mouse at 5 mg/kg, iv administered as single dose; type: ADME, organism-based; design: route intravenous, dose 5 mg/kg; details: in vivo
[13] = MRT (0 to infinity) in BALB/c mouse at 5 mg/kg, iv administered as single dose; type: ADME, organism-based; details: in vivo
[14] = AUC (0 to t) in BALB/c mouse at 5 mg/kg, iv administered as single dose; type: ADME, organism-based; design: dose 5 mg/kg; details: in vivo
[15] = Elimination half life in BALB/c mouse at 5 mg/kg, iv administered as single dose; type: ADME, organism-based; details: in vivo, read-out: beta t1/2 (converted)
[16] = AUC (0 to t) in BALB/c mouse at 100 mg/kg, po administered as single dose; type: ADME, organism-based; design: dose 100 mg/kg; details: in vivo
[17] = MRT (0 to t) in BALB/c mouse at 100 mg/kg, po administered as single dose; type: ADME, organism-based; details: in vivo
[18] = Clearance in BALB/c mouse at 5 mg/kg, iv administered as single dose; type: ADME, organism-based; details: in vivo
[19] = AUC (0 to infinity) in BALB/c mouse at 5 mg/kg, iv administered as single dose; type: ADME, organism-based; design: time infinity, route intravenous, dose 5 mg/kg; details: in vivo
[20] = AUC (0 to infinity) in BALB/c mouse at 100 mg/kg, po administered as single dose; type: ADME, organism-based; design: time infinity, route oral, dose 100 mg/kg; details: in vivo
[21] = Tmax in BALB/c mouse at 100 mg/kg, po administered as single dose; type: ADME, organism-based; details: in vivo
[22] = Elimination half life in BALB/c mouse at 100 mg/kg, po administered as single dose; type: ADME, organism-based; details: in vivo, read-out: beta t1/2 (converted)
[23] = MRT (0 to t) in BALB/c mouse at 5 mg/kg, iv administered as single dose; type: ADME, organism-based; details: in vivo
[24] = Volume of distribution in BALB/c mouse at 5 mg/kg, iv administered as single dose; type: ADME, organism-based; details: in vivo
[25] = tested on: Mycobacterium tuberculosis; test: In vivo antitubercular activity against Mycobacterium tuberculosis H37Rv infected in BALB/c mouse assessed as reduction in bacterial burden in lungs at 100 mg/kg, po administered for 21 days (reference value: 5.35 +/-0.17 log10CFU); type: functional; details: time 21 day
[26] = Oral bioavailability in BALB/c mouse at 100 mg/kg; type: ADME, organism-based; details: in vivo
[27] = tested on: Mycobacterium tuberculosis; test: In vivo antitubercular activity against Mycobacterium tuberculosis H37Rv infected in BALB/c mouse assessed as reduction in bacterial burden in lungs at 25 mg/kg, po administered for 21 days (reference value: 5.35 +/-0.17 log10CFU); type: functional; details: time 21 day
[28] = Toxicity in BALB/c mouse infected with Mycobacterium tuberculosis H37Rv assessed as body weight at 25 mg/kg, po administered for 21 days (reference value: 21.32 +/- 1.03 gms); type: organism-based; details: in vivo, 504 h, time 21 day

## COc1ccc(-c2cc(=O)c3cc(O)ccc3o2)cc1
[1]
  MIC: > 32 µg/mL

## C=CCCCCCCC[C@H]1C(=O)O[C@@H]1CCCCCNC(=O)c1ccc(N(C)C)cc1
[2]
  MIC: 1.6 µM (≈ 0.686 µg/mL)

## COC(=O)c1c(NC(=O)c2c(F)c(F)c(F)c(F)c2F)sc2c1CCCCC2
[1]
  MIC: 1 µM

## CCOC(=O)c1c(NC(=O)c2c(F)c(F)c(F)c(F)c2F)sc(C(N)=O)c1C
[1]
  MIC: 0.5 µM

## CCOC(=O)c1c(NC(=O)c2c(F)c(F)c(F)c(F)c2F)sc2c1CCN(CC)C2
[3]
  MIC: 0.23 µM (≈ 0.103 µg/mL)

## CNC(=O)c1c(-c2ccc(O)cc2)oc2ccc(O)c(CN3CCCCC3)c12
[1]
  MIC: 0.047 µg/mL
[4]
  MIC: 0.09 µM (≈ 0.0342 µg/mL)

## O=c1cc(-c2ccccc2)oc2ccc(O)c(CN3CCCCC3)c12
[1]
  MIC: 3.12 µg/mL

## CCOC(=O)c1c(-c2ccccc2)oc2ccc(O)c(CN3CCCC3)c2c1=O
[1]
  MIC: > 32 µg/mL

## O=c1cc(-c2ccc(Cl)cc2)oc2ccc(O)c(CN3CCC3)c12
[1]
  MIC: 28.5 µg/mL

## CCOC(=O)c1c(-c2ccccc2)oc2ccc(O)c(CN3CCC3)c2c1=O
[1]
  MIC: 14.1 µg/mL

## O=c1cc(-c2ccc(O)cc2)oc2ccc(O)c(CN3CCCCC3)c12
[1]
  MIC: 3.84 µg/mL

## O=c1c(-c2ccc(O)cc2)coc2ccc(O)c(CN3CCCCC3)c12
[1]
  MIC: > 32 µg/mL

## O=c1cc(-c2ccccc2)oc2ccc(O)c(CN3CCC3)c12
[1]
  MIC: 3.22 µg/mL

## O=c1cc(-c2ccccc2)oc2ccc(O)c(CN3CC4(CSC4)C3)c12
[1]
  MIC: 31.1 µg/mL

## CCOC(=O)c1c(-c2ccc(O)cc2)oc2ccc(O)c(CN3CCCC3)c2c1=O
[1]
  MIC: > 32 µg/mL

## CCN(CC)Cc1c(O)ccc2oc(-c3ccc(O)cc3)cc(=O)c12
[1]
  MIC: 29.9 µg/mL

## O=c1cc(-c2ccc(O)cc2)oc2ccc(O)c(CN3CCCC3)c12
[5]
  remaining at 0.5 h: 102%
[1]
  MIC: 0.938 µg/mL
[6]
  Stabilty: Stable
[7]
  Stabilty: Stable
[8]
  selectivity ratio: 9
Vero
  IC50: 8.8 µg/mL (≈ 26.1 µM)

## CCOC(=O)c1c(-c2ccccc2)oc2ccc(O)c(CN3CCCCC3)c2c1=O
[1]
  MIC: 31.9 µg/mL

## O=c1cc(-c2ccc(O)cc2)oc2ccc(O)c(CN3CCOCC3)c12
[1]
  MIC: > 32 µg/mL

## O=c1cc(-c2ccc(F)cc2)oc2ccc(O)c(CN3CCC3)c12
[1]
  MIC: 3.55 µg/mL

## O=c1cc(-c2ccc(O)cc2)oc2ccc(O)c(CNC3CCCCC3)c12
[1]
  MIC: > 32 µg/mL

## CNC(=O)c1c(-c2ccccc2)oc2ccc(O)c(CN3CCC3)c2c1=O
[1]
  MIC: > 32 µg/mL

## CNC(=O)c1c(-c2ccccc2)oc2ccc(O)c(CN3CCCC3)c2c1=O
[1]
  MIC: > 32 µg/mL

## O=c1cc(-c2ccccc2)oc2ccc(O)c(CN3CCCC3)c12
[1]
  MIC: 3.68 µg/mL

## COc1ccc(-c2cc(=O)c3c(CN4CCCCC4)c(O)ccc3o2)cc1
[1]
  MIC: 7.3 µg/mL

## Cc1ccc(-c2cc(=O)c3c(CN4CCC4)c(O)ccc3o2)cc1
[1]
  MIC: 6.52 µg/mL

## O=c1cc(-c2ccc(O)cc2)oc2ccc(O)c(CN3CCC3)c12
[9]
  MRT inf: 1.82 h
[5]
  remaining at 0.5 h: 96%
[10]
  Activity: 20.57 g
[11]
  Cmax: 1660 ng/mL
[1]
  MIC: 0.45 µg/mL
[6]
  Stabilty: Stable
[12]
  Cmax: 4460 ng/mL
[13]
  MRT inf: 0.69 h
[14]
  AUC(0-t): 1030 ng·h/mL
[15]
  half-life: 1.28 h
[16]
  AUC(0-t): 4220 ng·h/mL
[17]
  MRT last: 1.7 h
[18]
  clearance: 80.1 mL/min/kg
[7]
  Stabilty: Stable
[19]
  AUC(0-inf): 1040 ng·h/mL
[8]
  selectivity ratio: 117
Vero
  IC50: 53.1 µg/mL (≈ 164 µM)
[20]
  AUC(0-inf): 4290 ng·h/mL
[21]
  Tmax: 0.25 h
[22]
  half-life: 1.42 h
[23]
  MRT last: 0.61 h
[24]
  Vd: 8.86 L/kg
[25]
  Activity: 4.77 log10CFU
[26]
  bioavailability: 20.5%

## CCOC(=O)c1c(-c2ccc(O)cc2)oc2ccc(O)c(CN3CCC3)c2c1=O
[1]
  MIC: 7.91 µg/mL

## O=c1cc(-c2ccc(O)cc2)oc2ccc(O)c(CN3CCCCCC3)c12
[1]
  MIC: 7.2 µg/mL

## CN(C)Cc1c(O)ccc2oc(-c3ccc(O)cc3)cc(=O)c12
[1]
  MIC: > 32 µg/mL

## O=c1cc(-c2ccc(O)cc2)oc2ccc(O)c(CN3CC4(CSC4)C3)c12
[1]
  MIC: 15.3 µg/mL

## CNC(=O)c1c(-c2ccccc2)oc2ccc(O)c(CN3CCCCC3)c2c1=O
[1]
  MIC: > 32 µg/mL

## NNC(=O)c1ccncc1 [ISONIAZID]
[1]
  MIC: 0.039 µg/mL
[27]
  Activity: 1.76 log10CFU
[28]
  Activity: 20.9 g

## CO[C@H]1/C=C/O[C@@]2(C)Oc3c(C)c(O)c4c(O)c(c(/C=N/N5CCN(C)CC5)c(O)c4c3C2=O)NC(=O)/C(C)=C\C=C\[C@H](C)[C@H](O)[C@@H](C)[C@@H](O)[C@@H](C)[C@H](OC(C)=O)[C@@H]1C [RIFAMPIN]
[1]
  MIC: 0.057 µg/mL

Reference: ChEMBL document CHEMBL4765252, “Design, synthesis, and biological evaluation of novel 4H-chromen-4-one derivatives as antituberculosis agents against multidrug-resistant tuberculosis” (Eur J Med Chem, 2020)
